# Activity calls are given as the source filed them. The calls are words filed in the database; no cut-off is given here.
# Experiments:
# [1] = target: Core antigen (Hepatitis B virus) (UniProt Q03732); test: Inhibition of dimerization of HA-tagged Hepatitis B Virus capsid (HBVcAg-N1-154) expressed in HEK293T cells at 50 to 100 uM after 48 hrs by co-immunoprecipitation assay; format: cell-based
# How it was run: (§1)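 HEK293T cells were co-transfected with HBc-VN-HA and HBc-VC-FLAG, then treated with DMSO or compound. After 48 h, lysates were co-immunoprecipitated with anti-HA beads and analysed by immunoblot.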
# Hepatitis B virus [2] = test: Antiviral activity against Hepatitis B virus infected in human HepG2.2.15 cells assessed as inhibition of viral replication after 7 days by RT-PCR analysis; format: functional, organism-based
# Hepatitis B virus [3] = test: Antiviral activity against Hepatitis B virus infected in BALB/c mouse injected with replication-competent HBV DNA plasmid HBV-1.2mer assessed as reduction in HBsAg replication at 30 mg/kg, iv measured after 2 weeks by ELISA; format: functional, organism-based
# How it was run: (§2)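 BALB/c transgenic mice carrying the replication-competent HBV-1.2mer plasmid were bled at day 0 for HBV DNA copies and randomly split into two groups of 3 males. Each group got 30 mg/kg compound or DMSO by tail vein, every 2 days, for 2 weeks. Blood was then collected. HBV DNA was measured by real-time PCR and HBsAg by ELISA.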
# [4] = Acute toxicity in BALB/c mouse assessed as effect on liver at 500 to 1000 mg/kg, ip measured on day 14 by hematoxylin and eosin staining based assay; format: organism-based; conditions: in vivo
# How it was run: (§3)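 Male Balb/c mice, 5 animals, given a single intraperitoneal injection at 0, 500 or 1000 mg/kg. Body weight followed for two weeks. On day 14, blood was taken for hepatic and renal function (AST, ALT, BUN, creatinine). Heart, liver, lung, spleen and kidney were sectioned, HE-stained and examined.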
# [5] = Acute toxicity in BALB/c mouse assessed as effect on lung at 500 to 1000 mg/kg, ip measured on day 14 by hematoxylin and eosin staining based assay; format: organism-based; conditions: in vivo; how it was run: as §3
# [6] = target: Core antigen (Hepatitis B virus) (UniProt Q03732); test: Inhibition of GFP-fused Hepatitis B Virus capsid (HBVcAg-GFP-N1-154) expressed in HEK293T cells assessed as reduction in capsid assembly after 48 hrs by fluorescence microscopic analysis; format: cell-based
# How it was run: (§4)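 BiFC assay: HBc fused to Venus fragments VN (1–154) and VC (155–239) were co-transfected into 293T cells, then compounds were added. The dose series used 0, 0.5, 5 and 50 μM; SAR used 50 μM as percent inhibition. After 48 h, reconstituted fluorescence was read as mean fluorescent intensity on a plate reader, with fluorescence microscopy images.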
# [7] = target: Core antigen (Hepatitis B virus) (UniProt Q03732); test: Inhibition of dimerization of HA-tagged Hepatitis B Virus capsid (HBVcAg-N1-154) expressed in HEK293T cells at 50 to 100 uM after 48 hrs by Western blot analysis; format: cell-based
# How it was run: (§5)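 HEK293T cells were transfected with HBc-VN-HA or HBc-VC-FLAG and treated with DMSO, 50 or 100 μM compound. After 48 h, lysates were western blotted with anti-HA, anti-FLAG and anti-GAPDH.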
# [8] = Hepatic toxicity in BALB/c mouse assessed as effect on ALT levels at 500 to 1000 mg/kg, ip measured on day 14; format: organism-based; conditions: in vivo; how it was run: as §3
# [9] = target: Core antigen (Hepatitis B virus) (UniProt Q03732); test: Inhibition of aggregation of HBV capsid (1 to 149 residues) expressed in Escherichia coli assessed as induction of abnormal capsid morphology at 0.2 to 50 uM by TEM analysis
# How it was run: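 His-tagged Cp149 was expressed in E. coli (IPTG 1 mM), Ni-affinity purified and kept in PBS. Cp149 (10 μM) in 50 mM HEPES pH 7.5 was preincubated 1 h with compound (0.2–50 μM) or DMSO. Assembly was started with NaCl to 50 mM and equilibrated 60 h at 23 °C. Grids were stained with 2% uranyl acetate and viewed by TEM.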
# Hepatitis B virus [10] = test: Antiviral activity against Hepatitis B virus infected in BALB/c mouse injected with replication-competent HBV DNA plasmid HBV-1.2mer assessed as reduction in viral DNA replication at 30 mg/kg, iv measured after 2 weeks by RT-PCR analysis; format: functional, organism-based; how it was run: as §2
# [11] = Renal toxicity in BALB/c mouse assessed as effect on CRE levels at 500 to 1000 mg/kg, ip measured on day 14; format: organism-based; conditions: in vivo; how it was run: as §3
# [12] = Renal toxicity in BALB/c mouse assessed as effect on BUN levels at 500 to 1000 mg/kg, ip measured on day 14; format: organism-based; conditions: in vivo; how it was run: as §3
# [13] = target: Core antigen (Hepatitis B virus) (UniProt Q03732); test: Inhibition of dimerization of HA-tagged Hepatitis B Virus capsid (HBVcAg-C155-239) expressed in HEK293T cells at 50 to 100 uM after 48 hrs by Western blot analysis; format: cell-based; how it was run: as §5
# [14] = target: Core antigen (Hepatitis B virus) (UniProt Q03732); test: Inhibition of GFP-fused Hepatitis B Virus capsid expressed in HEK293T cells at 50 uM after 48 hrs relative to control; format: cell-based; how it was run: as §4
# [15] = Hepatic toxicity in BALB/c mouse assessed as effect on AST levels at 500 to 1000 mg/kg, ip measured on day 14; format: organism-based; conditions: in vivo; how it was run: as §3
# [16] = target: Core antigen (Hepatitis B virus) (UniProt Q03732); test: Inhibition of dimerization of HA-tagged Hepatitis B Virus capsid (HBVcAg-C155-239) expressed in HEK293T cells at 50 to 100 uM after 48 hrs by co-immunoprecipitation assay; format: cell-based; how it was run: as §1
# [17] = Cytotoxicity against human HepG2.2.15 cells; format: cell-based, HepG2 2.2.15
# [18] = target: Core antigen (Hepatitis B virus) (UniProt Q03732); test: Inhibition of GFP-fused Hepatitis B Virus capsid (HBVcAg-VFP-C155-239) expressed in HEK293T cells assessed as reduction in capsid assembly after 48 hrs by fluorescence microscopic analysis; format: cell-based; how it was run: as §4
# [19] = Acute toxicity in BALB/c mouse assessed as effect on body weight at 500 to 1000 mg/kg, ip measured after 2 weeks; format: organism-based; conditions: in vivo, 336 h; how it was run: as §3
# [20] = Acute toxicity in BALB/c mouse assessed as effect on spleen at 500 to 1000 mg/kg, ip measured on day 14 by hematoxylin and eosin staining based assay; format: organism-based; conditions: in vivo; how it was run: as §3
# Hepatitis B virus [21] = test: Antiviral activity against Hepatitis B virus infected in human […] assessed as reduction in viral DNA replication at 30 mg/kg dosed orthotopically every 3 days for 4 weeks by RT-PCR analysis; format: functional, organism-based
# [22] = Acute toxicity in BALB/c mouse assessed as effect on heart at 500 to 1000 mg/kg, ip measured on day 14 by hematoxylin and eosin staining based assay; format: organism-based; conditions: in vivo; how it was run: as §3
# [23] = Acute toxicity in BALB/c mouse assessed as effect on kidney at 500 to 1000 mg/kg, ip measured on day 14 by hematoxylin and eosin staining based assay; format: organism-based; conditions: in vivo; how it was run: as §3
# Sequence of Core antigen (Hepatitis B virus) (Q03732 as listed by the source): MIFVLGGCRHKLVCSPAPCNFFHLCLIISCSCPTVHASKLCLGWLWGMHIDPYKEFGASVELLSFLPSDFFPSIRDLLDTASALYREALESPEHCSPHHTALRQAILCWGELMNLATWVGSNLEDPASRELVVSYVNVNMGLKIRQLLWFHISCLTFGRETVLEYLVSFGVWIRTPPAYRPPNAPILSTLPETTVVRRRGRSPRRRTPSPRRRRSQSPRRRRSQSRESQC
smiles,measurement,setting,value
O=S(=O)(Nc1ncc(C(Oc2ccc3cc(Br)ccc3c2)c2ccc(Cl)cc2)s1)c1cccc2cccnc12 (centres undefined),inhibition,[1],Active
same,inhibition,Hepatitis B virus [2],Dose-dependent effect
same,IC50,"Hepatitis B virus [2]; HepG2.2.15, 168 h",183 nM
same,Activity,Hepatitis B virus [3],Active
same,Activity,[4],Non-Toxic
same,Activity,[5],Non-Toxic
same,inhibition,[6],Dose-dependent effect
same,inhibition,[7],Active
same,Activity,[8],Non-Toxic
same,inhibition,[9],Active
same,Activity,Hepatitis B virus [10],Active
same,Activity,[11],Non-Toxic
same,Activity,[12],Non-Toxic
same,inhibition,[13],Active
same,inhibition,[14],63%
same,Activity,[15],Non-Toxic
same,inhibition,[16],Active
same,CC50,[17],> 50000 nM
same,inhibition,[18],Dose-dependent effect
same,Activity,[19],Non-Toxic
same,Activity,[20],Non-Toxic
same,Activity,Hepatitis B virus [21],Active
same,Activity,[22],Non-Toxic
same,Activity,[23],Non-Toxic
